Results of several laboratories.
Each line is one published result; the experiments were not run side by side.
CYP2C9: Cytochrome P450 2C9 (CYP2C9, Homo sapiens, UniProt P11712)

For `OCc1ccc(-c2nn(Cc3ccccn3)c3ccccc23)o1`, the half-life was 11 min (metabolic stability; rat, liver microsomes; 1 µM, pH 7.4).
`CC(=O)O[C@@H]1[C@@H](O)[C@H](O[C@H]2CC[C@]34C[C@]35CC[C@]3(C)[C@@H]([C@@]6(C)CC[C@@H](C(C)(C)O)O6)[C@@H](O)C[C@@]3(C)[C@@H]5C[C@H](O[C@@H]3O[C@H](CO)[C@@H](O)[C@H](O)[C@H]3O)[C@H]4C2(C)C)OC[C@H]1O` gave an IC50 of > 200 µM (CYP2C9; enzyme activity, inhibitor; human, liver microsomes).
`Cc1ccc(-c2nnc(N[C@@H](Cc3ccc(C#N)cc3)C(=O)N3CCc4ccccc43)o2)cc1` gave a half-life of 14 min (metabolic stability; rat, liver microsomes; 10 µM, pH 7.4).
With `CSc1ccccc1C(=O)NCCn1cc(C(=O)NCc2cccc(C)n2)c(=O)c2cc3c(cc21)OCO3` the IC50 was > 100 µM (CYP2C9; enzyme activity, inhibitor; human, liver microsomes; 20 min, without NADPH, with preincubation).
The half-life of `OCc1ccc(-c2nn(Cc3ccccc3)c3ccccc23)o1` is reported as 5 min (metabolic stability; rat, liver microsomes).
`COc1ccc(-c2coc3cc(O[C@@H]4O[C@H](CO)[C@@H](O)[C@H](O)[C@H]4O)ccc3c2=O)cc1O` has an IC50 of > 200 µM (CYP2C9; enzyme activity, inhibitor; human, liver microsomes).
For `CSc1ccccc1C(=O)NCCn1cc(C(=O)NCc2cccc(C)n2)c(=O)c2cc3c(cc21)OC(F)(F)O3`, the IC50 was > 100 µM (CYP2C9; enzyme activity, inhibitor; human, liver microsomes; 20 min, without NADPH, with preincubation).
For `N#Cc1ccc(C[C@H](NC(=O)c2cc3cc(F)ccc3[nH]2)C(=O)N2CCc3ccccc32)cc1`, the half-life was 76 min (metabolic stability; rat, liver microsomes; 10 µM, pH 7.4).
`CN(C)C(=O)c1cc2cnc(Nc3ccc(-c4ccc5c(=O)cc(N6CCOCC6)oc5c4)cc3)nc2n1C1CCCC1.Cl` has an AUC(0-inf) of 7810 ng·h/mL (BALB/c mouse, plasma; oral, 20 mg/kg).
